Published values collected from several papers.
Target: Myotonin-protein kinase (DMPK, Homo sapiens, UniProt Q09013)
Sequence (Q09013 1-629, as in one of the studies): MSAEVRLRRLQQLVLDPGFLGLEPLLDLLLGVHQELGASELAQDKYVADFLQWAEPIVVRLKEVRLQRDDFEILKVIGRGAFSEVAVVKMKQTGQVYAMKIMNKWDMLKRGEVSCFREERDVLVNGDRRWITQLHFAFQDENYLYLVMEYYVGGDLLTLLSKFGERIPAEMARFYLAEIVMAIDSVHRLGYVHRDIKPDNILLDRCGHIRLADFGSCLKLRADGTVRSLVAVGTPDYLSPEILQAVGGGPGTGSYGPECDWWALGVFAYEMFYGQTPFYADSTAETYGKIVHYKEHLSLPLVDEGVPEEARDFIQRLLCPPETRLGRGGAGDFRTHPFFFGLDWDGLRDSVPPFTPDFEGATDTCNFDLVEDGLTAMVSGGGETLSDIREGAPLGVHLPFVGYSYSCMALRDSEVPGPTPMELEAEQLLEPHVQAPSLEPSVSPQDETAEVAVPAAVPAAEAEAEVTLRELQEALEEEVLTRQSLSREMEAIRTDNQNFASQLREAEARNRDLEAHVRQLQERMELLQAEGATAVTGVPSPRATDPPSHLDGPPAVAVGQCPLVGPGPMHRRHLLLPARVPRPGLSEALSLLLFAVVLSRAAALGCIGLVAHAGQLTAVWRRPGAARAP

Structure (SMILES)	observed	method	concentration	remaining binding [%]
Nc1cnc(N2CCc3cc(S(=O)(=O)Nc4c(F)cc(Cl)cc4F)cc(N4CCCC4=O)c32)nc1	cell-free assay	competition with immobilised ligand	1 µM	100
COc1ccnn2ncc(-c3ccnc(N(C)C)n3)c12	binding	–	1 µM	100
O=C1CCc2cc(Nc3cc(OC4CCOCC4)c([N+](=O)[O-])cc3Cl)ccc2N1	cell-free assay	competition with immobilised ligand	1 µM	96
CN(C)c1ncc(F)c(-c2cnn3ncccc23)n1	binding	–	1 µM	100
FC(F)(F)Oc1cccc(-c2cnc3ccc(-c4ccncc4)nn23)c1	cell-free assay	competition with immobilised ligand	5 µM	99
CCN1CCN(Cc2ccc(C(=O)Nc3ccc(C)c(Oc4ccc5c(c4)CC(=O)N5)c3)cc2C(F)(F)F)CC1	binding	competition with immobilised ligand	1 µM	88
O=C(c1ccc(Nc2ncc(Cl)c(-c3cc4ccccc4s3)n2)cc1)N1CCC(N2CCCC2)CC1	binding	competition with immobilised ligand	1 µM	75
CO[C@@H](C)c1c(Nc2ccc([C@@H](N(C)C(=O)C3CCS(=O)(=O)CC3)C(F)(F)F)cc2)cnc2cc(Cl)nn12	cell-free assay	competition with immobilised ligand	1 µM	91
C[C@@H](c1ccc(-n2cnc3c(N)ncnc32)cc1)N1CCc2nn(C)c(Cc3ccccc3)c2C1=O	binding	competition with immobilised ligand	0.1 µM	86
COc1ncc2cc3ccccc3nc2c1C#N	cell-free assay	competition with immobilised ligand	5 µM	100
COc1cnc(Nc2cccc(S(N)(=O)=O)c2)nc1N1CCN(c2ccccc2)CC1	binding	competition with immobilised ligand	1 µM	100
O=C(NCC1CCOCC1)c1n[nH]cc1NC(=O)c1c(F)cccc1F	binding	competition with immobilised ligand	1 µM	38
c1cnn2ncc(-c3ccnc(N4CCC45COC5)n3)c2c1	binding	–	1 µM	98
COc1cccc(CNC(=O)c2nc3scc(COCc4ccc(C(=O)O)cc4)c3c(=O)[nH]2)c1	cell-free assay	competition with immobilised ligand	1 µM	85.4
Cc1cnc(Nc2ccc(C(=O)N3CCC(N4CCCC4)CC3)cc2)nc1-c1cc2ccccc2s1	binding	competition with immobilised ligand	1 µM	100
N[C@@H]1CCN(c2nccc(-c3cnn4ncccc34)n2)C1	binding	–	1 µM	94
CNC(=O)c1ccc(Nc2ncc(C(F)(F)F)c(NCc3nccnc3N(C)S(C)(=O)=O)n2)cc1	cell-free assay	competition with immobilised ligand	0.1 µM	16
C=CC(=O)N1CCC(C(=O)NCC(=O)N2CCN(c3nc(-c4cnc(N)nc4C(F)F)nc(N4CCOCC4)n3)CC2)CC1	binding	competition with immobilised ligand	1 µM	87
C[C@@H]1CCN(c2nccc(-c3cnn4ncccc34)n2)C1	binding	–	1 µM	90
O=C(NCCCN1CCOCC1)c1ccc(Nc2ncc(Cl)c(-c3ccc(Cl)s3)n2)cc1	binding	competition with immobilised ligand	1 µM	100
CN(C)c1nccc(-c2cnn3ncccc23)n1	binding	–	1 µM	100
O=c1nc(-c2ccccn2)sc2ccccc12	binding	competition with immobilised ligand	1 µM	100
